Screening results: PubChem BioAssay, several laboratories
A selection: hits, their analogues and other compounds. The true share with any hit is near 1.7%.
ZTA DNA inh: ZTA (EBV) inhibition in EBNA-1 counter-screen; ZTA-DNA binding, fluorescence polarization; inhibition, % at 11 µM; actives 0.15% (n = 320,000); in the data active = inhibition above about 33%
Apaf-1 inh: inhibitors of human Apaf-1 apoptosome | reconstituted apoptosome caspase-3 activity, DEVD-Rh110 fluorescence | inhibition, % at 20 µM | actives 0.71% (n = 330,000) | AID 489030; active = inhibition of at least 40% at 20 µM;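 also: plate controls were DMSO wells for no effect and DEVD-CHO caspase inhibitor wells for full effect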
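Material: reconstituted apoptosome with Apaf-1, cytochrome c, caspase-9, procaspase-3, dATP. Technique: Rh110 fluorescence intensity. Buffer or medium: pH 7.5 Hepes buffer with CHAPS, BSA, DTT. Times: 30 min plus 50 min, RT.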
UBC13 inh: blocks human UBC13 polyubiquitin chain formation. TR-FRET. inhibition, % at 20 µM. actives 0.47% (n = 330,000); in the data active = inhibition above about 45%, passing the limit was not always enough
Target sequence (P61088 whole entry, looked up): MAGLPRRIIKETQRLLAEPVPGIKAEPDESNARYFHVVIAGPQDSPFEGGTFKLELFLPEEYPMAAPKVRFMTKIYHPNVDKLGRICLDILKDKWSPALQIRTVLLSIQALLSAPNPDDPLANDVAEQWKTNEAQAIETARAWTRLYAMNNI
PREPL inhibitor: human PREPL enzyme inhibition | AID 2751 | inhibition, % at 5.96 µM | Q4J6C6 | actives 0.68% (n = 320,000) | recombinant PREPL, fluorescence polarization activity-based probe;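 also: 0% = enzyme with DMSO and 100% = wells lacking enzyme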
EBNA-1 inh: blocks EBNA-1 binding to DNA; EBNA-1 DNA binding, fluorescence polarization; inhibition, % at 14.8 µM; actives 0.34% (n = 300,000); in the data active = inhibition above about 28%
Zta DNA confirm: EBV ZTA DNA binding inhibition, confirmation. inhibition, % at 11.1 µM. actives 30% (n = 320). shares compounds with ZTA DNA inh. Zta-ZRE DNA binding, fluorescence polarization;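 active = mean inhibition across triplicate runs above the hit threshold derived for the original primary screen, cut at about 33% in these data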;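 also: 0% = Zta with DMSO and 100% = wells lacking Zta protein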
EBNA1 counter: EBNA-1 DNA binding inhibition, counter-screen for ZTA; shares compounds with ZTA DNA inh; fluorescence polarization; inhibition, % at 14.8 µM; 320 tested, under 10 active; AID 2362; call rule not given here
PREPL confirm: confirmation of human PREPL enzyme inhibitors; actives 67% (n = 2,000); inhibition, % at 5.96 µM; recombinant PREPL, fluorescence polarization activity probe; AID 2803; shares compounds with PREPL inhibitor;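 also: 0% = protein with DMSO and 100% = wells lacking protein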
Casp3 counter: inhibits human caspase-3 in UBC13 counter-screen. shares compounds with UBC13 inh. Recombinant caspase-3, Caspase-Glo 3/7 luminescence, 60 min. inhibition, % at 20 µM. actives 4% (n = 1,400);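 active = mean inhibition across replicates above about 26%, limit read from the data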;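 also: plate controls were DMSO with caspase-3 for no effect and DMSO wells lacking enzyme for full effect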
Target sequence (P42574 whole entry, looked up): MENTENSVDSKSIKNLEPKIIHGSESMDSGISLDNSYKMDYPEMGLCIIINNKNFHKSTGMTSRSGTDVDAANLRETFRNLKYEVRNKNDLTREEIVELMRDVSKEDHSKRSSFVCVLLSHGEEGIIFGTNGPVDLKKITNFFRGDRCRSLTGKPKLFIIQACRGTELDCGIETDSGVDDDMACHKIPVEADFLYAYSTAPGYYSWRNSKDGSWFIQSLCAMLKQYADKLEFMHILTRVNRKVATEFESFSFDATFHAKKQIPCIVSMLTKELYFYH
UBC13 confirm: confirmation of human UBC13 polyubiquitin inhibitors | shares compounds with UBC13 inh | UBC13 polyubiquitination, TR-FRET, biochemical | inhibition, % at 10 µM | actives 68% (n = 1,400) | AID 488859; in the data active = inhibition above about 45%
Apaf-1 inh conf2: confirmation of Apaf-1 inhibitors | shares compounds with Apaf-1 inh | reconstituted apoptosome, caspase-3 DEVD-Rh110 fluorescence | inhibition, % at 20 µM | actives 25% (n = 1,800) | AID 504614;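 active = mean inhibition of at least 40% at 20 µM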;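 also: plate controls were DMSO wells for no effect and DEVD-CHO caspase inhibitor control wells for full effect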
Rh110 interf inh: Rh110 signal interference in Apaf-1 inhibitor counter-screen; shares compounds with Apaf-1 inh; Rh110 fluorescence interference, quenched caspase reaction; activation (fluorescence interference), % at 20 µM; 1,800 tested, under 10 active;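 active = signal rise of 40% or more at 20 µM, treated as a fluorescence artifact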
Fluor interf inh: Apaf-1 inhibitor counter-screen fluorescence artifact; fluorescence interference counterscreen, Apaf-1 assay format; 460 tested, under 10 active; IC50, µM; shares compounds with Apaf-1 inh; call rule not given here
Starred values were filed as active, the others as inactive; / = no result shown. Rule as the data show it, unless noted: active = inhibition above about 43%; inactive = the rest.

SMILES	ZTA DNA inh	Apaf-1 inh	UBC13 inh	PREPL inhibitor	EBNA-1 inh	Zta DNA confirm	EBNA1 counter	PREPL confirm	Apaf-1 inh conf2	Rh110 interf inh	others
C#CCOCCOCCOCCNc1nc(N2CCN(C(=O)CCCCCCCCCCNC(=O)Cn3cc(C[C@@H](C)O)nn3)CC2)nc(N2CCN(C(=O)CCCCCCCCCCNC(=O)[C@H](CCCN=C(N)N)n3cc(C[C@@H](C)CC)nn3)CC2)n1	56*	62*	124*	48*	14	18	-6	42	36	6	Casp3 counter=3;UBC13 confirm=119*
Cc1ccc2nc(-c3ccc(SCC(=O)Nc4nc(C)cs4)nc3)[nH]c2c1	48*	6	-15	7	10	-1	23	/	/	/
Oc1[nH]c2ccccc2c1N=NC(=S)NCCc1ccccc1	14	/	/	6	13	/	/	/	/	/
Cn1c(=O)c2cc(NCc3ccccc3)nnc2n(C)c1=O	52*	94*	-56	36	26	-12	-7	/	7	0
COC(=O)c1c(NC(=O)Cc2cccs2)sc2c1CCC(C)C2 (stereo not given)	11	14	4	-4	8	/	/	/	/	/
CS(=O)(=O)c1ccc(Cl)c(NC(=O)CN2CCCC2c2ccc3c(c2)OCCCO3)c1 (stereo not given)	6	4	-1	7	/	/	/	/	/	/
C#CCOCCOCCOCCNc1nc(N2CCN(C(=O)CCCCCCCCCCNC(=O)Cn3cc(CCCCCN)nn3)CC2)nc(N2CCN(C(=O)CCCCCCCCCCNC(=O)[C@H]([C@@H](C)CC)n3cc(CCCCN=C(N)N)nn3)CC2)n1	61*	85*	121*	68*	3	48*	-11	62*	69*	3	Casp3 counter=-4;UBC13 confirm=124*;Fluor interf inh=>100
O=C(N/N=C/c1ccncc1)c1cc([N+](=O)[O-])cc([N+](=O)[O-])c1	-13	5	-5	12	-9	/	/	/	/	/
CCC1CCc2sc(C(=O)NCc3ccccn3)cc2C1 (stereo not given)	13	22	-1	1	1	/	/	/	/	/
COc1ccc(C2CCCN2C(=S)Nc2ccccc2C)cc1OC (stereo not given)	9	-2	14	29	-2	/	/	/	/	/
O=C(NC(=S)Nc1ccccc1Br)C1CCCC1	6	3	10	7	2	/	/	/	/	/
Cc1cc(NS(=O)(=O)c2ccc(Nc3nc(-c4sc(NC(=O)c5ccccc5)nc4C)cs3)cc2)no1	3	28	-3	66*	0	/	/	63*	/	/
Cc1ccc(C(=O)N2CCN(c3ccc(NC(=S)NC(=O)c4cccs4)cc3)CC2)cc1	1	27	12	15	-20	/	/	/	/	/
Cn1cnc(C(=O)N2CCN(c3ccccc3)CC2)c1C(=O)N1CCN(c2ccccc2)CC1	-3	5	5	45*	/	/	/	40	/	/
N#Cc1nc(/C=C/c2ccccc2)oc1NCCCN1CCOCC1	33*	-10	14	47*	4	3	0	39	/	/
O=C(C1CCN(C2CCN(C/C(Cl)=C/c3ccccc3)CC2)CC1)N1CCOCC1	-5	-8	10	41	0	/	/	/	/	/
Oc1ccccc1C1=Nc2ccccc2N=C(c2cccs2)C1	0	0	11	2	8	/	/	/	/	/
CCc1ccc(S(=O)(=O)/N=C2\C=C(Nc3ccc(C(=O)O)cc3)C(=O)c3ccccc32)cc1	53*	96*	-165	41	-4	52*	2	/	89*	0	Fluor interf inh=>100
C#CCOCCOCCOCCNc1nc(N2CCN(C(=O)CCCCCCCCCCNC(=O)[C@H]([C@@H](C)CC)n3cc(CCCCN=C(N)N)nn3)CC2)nc(N2CCN(C(=O)CCCCCCCCCCNC(=O)[C@H](CCCCN)n3cc(C)nn3)CC2)n1	56*	73*	124*	45*	6	68*	-9	55*	63*	13	Casp3 counter=-4;UBC13 confirm=127*;Fluor interf inh=>100
COc1ccccc1NC1=C(Cl)C(=O)N(c2ccccc2)C1=O	5	23	1	-3	-1	/	/	/	/	/
O=C1CC(=O)N(Cc2ccco2)C(=S)N1	55*	7	16	11	6	-3	-6	/	/	/
O=c1c2ccccc2nc(SCc2ccc([N+](=O)[O-])cc2)n1-c1ccccc1	3	4	-15	7	2	/	/	/	/	/
CS(=O)(=O)c1ccc2nc(NC(=O)c3ccc(NS(=O)(=O)c4ccc(F)c(F)c4)cc3)sc2c1	87*	-20	14	-6	19	39*	17	/	/	/
C#CCOCCOCCOCCNc1nc(N2CCN(C(=O)CCCCCCCCCCNC(=O)Cn3cc(CCCCCN)nn3)CC2)nc(N2CCN(C(=O)CCCCCCCCCCNC(=O)Cn3cc(CCCCCN)nn3)CC2)n1	49*	65*	118*	64*	0	38*	-7	62*	51*	7	Casp3 counter=-1;UBC13 confirm=121*;Fluor interf inh=>100
Cc1cccc(C)c1NC(=O)c1cn(-c2ccccc2)nc1-c1ccccc1	8	9	6	3	11	/	/	/	/	/
CC(Nc1cccc2ccccc12)C(=O)N/N=C/c1ccc([N+](=O)[O-])cc1 (stereo not given)	5	25	-43	38	-3	/	/	/	/	/
